Measurements taken from paper PMC4137555 (Methods in enzymology, 2011).
Where “and” joins values, the source holds several entries; their conditions need not be identical. Equal values may be shown once. Ends that are not written are not given here. Peptide text beside a SMILES is read from it. * marks the point of attachment. Dansyl = CN(C)c1cccc2c(S(=O)(=O)*)cccc12

T1: Tiam2 PDZ domain (Homo sapiens, UniProt Q8IVF5)
T1 sequence (Q8IVF5 890-976 limits assumed): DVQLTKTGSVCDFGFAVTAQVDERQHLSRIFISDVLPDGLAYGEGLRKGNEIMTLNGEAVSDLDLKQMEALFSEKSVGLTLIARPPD

T2: KP-4E-Sdc1 peptide
T2 chain: Dansyl-QEEYYA


Experiments:
[1] = target: Tiam1 PDZ domain (wild-type) (Homo sapiens, UniProt Q13009); assay type: binding; conditions: for Kd: SD; for ΔGb (free energy of binding): calculated from the dissociation constant, error by error propagation, 25 °C; for ΔΔGb: ΔΔGb = ΔGb(Core) − ΔGb(peptide); for Σ Singles: sum of the ΔΔGb of the two single-mutant peptides; for binding to the Tiam1 PDZ domain (in words): unpublished data of the authors
Tiam1 PDZ domain (wild-type), sequence (Q13009 841-930 limits assumed): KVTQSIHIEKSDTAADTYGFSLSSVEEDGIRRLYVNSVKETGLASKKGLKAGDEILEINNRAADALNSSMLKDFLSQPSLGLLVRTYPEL
In short: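 His6-tagged Tiam1 PDZ domain expressed in E. coli BL21(DE3), purified by nickel-chelate and size-exclusion chromatography, tag removed with rTEV. N-terminally dansylated peptides (2 or 5 μM) in 20 mM PO4, 50 mM NaCl, 0.5 mM EDTA, pH 6.8, at 25 °C; PDZ added in 20–30 steps. Anisotropy read at λex 340/λem 555 nm and fit hyperbolically. Triplicate titrations, mean Kd ± standard deviation.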

Tiam2 PDZ domain = target: T1, Tiam2 PDZ domain; experiment: Peptide binding to the Tiam2 PDZ domain; conditions: unpublished data of the authors
Model peptide = conditions: cited from earlier work
KP-4E-Sdc1 peptide = target: T2, KP-4E-Sdc1 peptide; experiment: fluorescence anisotropy

| Molecule | Kd [1] [µM] | ΔGb (free energy of binding) [1] [kcal/mol] | ΔΔGb [1] [kcal/mol] | other results |
| --- | --- | --- | --- | --- |
| CN(C)c1cccc2c(S(=O)(=O)N[C@@H](CO)C(=O)N[C@@H](CO)C(=O)N[C@@H](CCC(N)=O)C(=O)N[C@@H](CCCCN)C(=O)N[C@@H](CCC(=O)O)C(=O)N[C@@H](Cc3ccc(O)cc3)C(=O)N[C@@H](Cc3ccc(O)cc3)C(=O)N[C@@H](Cc3ccccc3)C(=O)O)cccc12 [AP0F–Caspr4] (Dansyl-SSQKEYYF-OH) | 89 ± 5 | -5.52 ± 0.06 | -0.17 ± 0.08 | – |
| CN(C)c1cccc2c(S(=O)(=O)N[C@@H](CCC(=O)O)C(=O)N[C@@H](CC(N)=O)C(=O)N[C@@H](CCC(N)=O)C(=O)N[C@@H](CCCCN)C(=O)N[C@@H](CCC(=O)O)C(=O)N[C@@H](Cc3ccc(O)cc3)C(=O)N[C@@H](Cc3ccccc3)C(=O)N[C@@H](Cc3ccccc3)C(=O)O)cccc12 [Caspr4] (Dansyl-ENQKEYFF-OH) | 19 ± 0.4 | -6.43 ± 0.02 | -1.09 ± 0.05 | binding to the Tiam2 PDZ domain (in words) (Tiam2 PDZ domain): bound the PDZ domain tightly; ΔΔΔGint (interaction energy, double-mutant cycle) ([1]; double-mutant cycle of evolved peptides: Core, two single mutants, double mutant): -0.51 kcal/mol and -0.51 ± 0.08 kcal/mol; Σ Singles [1]: -0.57 ± 0.09 kcal/mol; binding to the Tiam1 PDZ domain (in words) [1]: bound the Tiam1 PDZ domain |
| C[C@H](NC(=O)[C@H](Cc1ccc(O)cc1)NC(=O)[C@H](Cc1ccc(O)cc1)NC(=O)[C@H](CCC(=O)O)NC(=O)[C@H](CCC(=O)O)NC(=O)[C@H](CCC(N)=O)NC(=O)[C@H](CO)NC(=O)[C@H](CO)NS(=O)(=O)c1cccc2c(N(C)C)cccc12)C(=O)O [KP−4E–Sdc1] (Dansyl-SSQEEYYA-OH) | 40 ± 2 | -5.99 ± 0.06 | -0.65 ± 0.07 | – |
| C[C@H](NC(=O)[C@H](Cc1ccccc1)NC(=O)[C@H](Cc1ccc(O)cc1)NC(=O)[C@H](CCC(=O)O)NC(=O)[C@H](CCCCN)NC(=O)[C@H](CCC(N)=O)NC(=O)[C@H](CO)NC(=O)[C@H](CO)NS(=O)(=O)c1cccc2c(N(C)C)cccc12)C(=O)O [YP−1F–Caspr4] (Dansyl-SSQKEYFA-OH) | 60.1 ± 0.6 | -5.75 ± 0.01 | -0.40 ± 0.05 | – |
| C[C@H](NC(=O)[C@H](Cc1ccc(O)cc1)NC(=O)[C@H](Cc1ccccc1)NC(=O)[C@H](CCC(=O)O)NC(=O)[C@H](CCCCN)NC(=O)[C@H](CCC(N)=O)NC(=O)[C@H](CO)NC(=O)[C@H](CO)NS(=O)(=O)c1cccc2c(N(C)C)cccc12)C(=O)O [YP−2F–Sdc1] (Dansyl-SSQKEFYA-OH) | 106 ± 7 | -5.42 ± 0.07 | -0.07 ± 0.08 | – |
| NKDKEYYVCOOH [Neurexin1, reference compound] | – | – | – | binding to the Tiam2 PDZ domain (in words) (Tiam2 PDZ domain): bound the PDZ domain tightly |
| SSRKEYYACOOH [Model peptide, reference compound] | – | -5.38 ± 0.05 | – | – |
| TKQEEFYACOOH [Syndecan1] | – | -6.23 ± 0.03 | -0.88 ± 0.06 | Σ Singles [1]: -0.71 ± 0.11 kcal/mol; binding to the Tiam1 PDZ domain (in words) [1]: bound the Tiam1 PDZ domain |
| Tiam1 PDZ (from UniProt Q13009) | – | – | – | Kd (Model peptide): 112 µM |
| Tiam1 PDZ (protein) VTQSIHIEKSDTAADTYGFSLSSVEEDGIRRLYVNSVKETGLASKKGLKAGDEILEINNRAADALNSSML | – | – | – | Kd (KP-4E-Sdc1 peptide): 40 µM |
